From ChEMBL document CHEMBL1649569, “oqxAB encoding a multidrug efflux pump in human clinical isolates of Enterobacteriaceae” (2009)
Converted amounts (≈) assume the structure as drawn.

Legend:
Klebsiella pneumoniae [1] = assay: Antibacterial activity against Klebsiella pneumoniae isolate 3-45 by Etest method
Klebsiella pneumoniae [2] = assay: Antibacterial activity against Klebsiella pneumoniae isolate 4-38 harboring aac(6')Ib-cr gene by Etest method
Klebsiella pneumoniae [3] = assay: Antibacterial activity against Klebsiella pneumoniae isolate 4-39 by Etest method
Klebsiella pneumoniae [4] = assay: Antibacterial activity against Klebsiella pneumoniae isolate 5-22 by Etest method
Klebsiella pneumoniae [5] = assay: Antibacterial activity against Klebsiella pneumoniae isolate 4-13 harboring aac(6')Ib-cr gene by Etest method
Escherichia coli [6] = assay: Antibacterial activity against Escherichia coli isolate 4-78 by Etest method
Escherichia coli [7] = assay: Antibacterial activity against Escherichia coli isolate 4-69 by Etest method
Klebsiella pneumoniae [8] = assay: Antibacterial activity against Klebsiella pneumoniae isolate 6-49 by Etest method
Escherichia coli [9] = assay: Antibacterial activity against Escherichia coli isolate 5-56 by Etest method
Klebsiella pneumoniae [10] = assay: Antibacterial activity against Klebsiella pneumoniae isolate 5-80 by Etest method
Klebsiella pneumoniae [11] = assay: Antibacterial activity against Klebsiella pneumoniae isolate 2-54 by Etest method
Escherichia coli [12] = assay: Antibacterial activity against Escherichia coli isolate 1-12 by Etest method
Escherichia coli [13] = assay: Antibacterial activity against Escherichia coli isolate 5-59 harboring qepA gene by Etest method
Enterobacter cloacae [14] = assay: Antibacterial activity against Enterobacter cloacae isolate 1-3 by broth dilution method; type: functional
Method in brief: (§1)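 Clinical isolates tested by broth dilution in LB broth, with the MIC read as the end-point.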

Klebsiella pneumoniae [15] = assay: Antibacterial activity against Klebsiella pneumoniae isolate 3-45 by broth dilution method; type: functional; method in brief: as §1
Escherichia coli [16] = assay: Antibacterial activity against azide-resistant Escherichia coli J53 by broth dilution method
Enterobacter cloacae [17] = assay: Antibacterial activity against Enterobacter cloacae isolate 1-40 by broth dilution method; type: functional; method in brief: as §1
Klebsiella pneumoniae [18] = assay: Antibacterial activity against Klebsiella pneumoniae isolate 6-49 by broth dilution method; type: functional; method in brief: as §1
Klebsiella pneumoniae [19] = assay: Antibacterial activity against Klebsiella pneumoniae isolate 5-22 by broth dilution method; type: functional; method in brief: as §1
Klebsiella pneumoniae [20] = assay: Antibacterial activity against Klebsiella pneumoniae isolate 1-68 by broth dilution method; type: functional; method in brief: as §1
Escherichia coli [21] = assay: Antibacterial activity against Escherichia coli isolate 4-69 by broth dilution method; type: functional
Method in brief: (§2)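 MIC by broth dilution in LB broth against human clinical Enterobacteriaceae isolates, with strains characterised by PCR for oqxA/oqxB and other plasmid-mediated quinolone resistance genes.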

Klebsiella pneumoniae [22] = assay: Antibacterial activity against Klebsiella pneumoniae isolate 3-51 by broth dilution method; type: functional; method in brief: as §1
Escherichia coli [23] = assay: Antibacterial activity against Escherichia coli isolate 4-78 by broth dilution method; type: functional; method in brief: as §2
Enterobacter cloacae [24] = assay: Antibacterial activity against Enterobacter cloacae isolate 4-11 by broth dilution method; type: functional; method in brief: as §1
Klebsiella pneumoniae [25] = assay: Antibacterial activity against Klebsiella pneumoniae isolate 2-54 by broth dilution method; type: functional; method in brief: as §1
Klebsiella pneumoniae [26] = assay: Antibacterial activity against Klebsiella pneumoniae isolate 4-38 harboring aac(6')Ib-cr gene by broth dilution method; type: functional; method in brief: as §2
Enterobacter cloacae [27] = assay: Antibacterial activity against Enterobacter cloacae isolate 6-4 by broth dilution method; type: functional; method in brief: as §1
Escherichia coli [28] = assay: Antibacterial activity against Escherichia coli isolate 5-59 harboring qepA gene by broth dilution method; type: functional; method in brief: as §2
Enterobacter cloacae [29] = assay: Antibacterial activity against Enterobacter cloacae isolate 1-26 by broth dilution method; type: functional; method in brief: as §1
Enterobacter cloacae [30] = assay: Antibacterial activity against Enterobacter cloacae isolate 1-39 by broth dilution method; type: functional; method in brief: as §1
Klebsiella pneumoniae [31] = assay: Antibacterial activity against Klebsiella pneumoniae isolate 4-39 by broth dilution method; type: functional; method in brief: as §1
Escherichia coli [32] = assay: Antibacterial activity against Escherichia coli isolate 5-65 by broth dilution method; type: functional; method in brief: as §2
Klebsiella pneumoniae [33] = assay: Antibacterial activity against Klebsiella pneumoniae isolate 5-80 by broth dilution method; type: functional; method in brief: as §1
Escherichia coli [34] = assay: Antibacterial activity against Escherichia coli isolate 1-12 by broth dilution method; type: functional; method in brief: as §1
Klebsiella pneumoniae [35] = assay: Antibacterial activity against Klebsiella pneumoniae isolate 4-13 harboring aac(6')Ib-cr gene by broth dilution method; type: functional; method in brief: as §2
Escherichia coli [36] = assay: Antibacterial activity against Escherichia coli isolate 5-56 by broth dilution method; type: functional; method in brief: as §2
Escherichia coli [37] = assay: Antibacterial activity against Escherichia coli isolate 4-67 by broth dilution method; type: functional; method in brief: as §2
Escherichia coli [38] = assay: Antibacterial activity against Escherichia coli ATCC 25922 by broth dilution method; type: functional

Work on `O=C(O)c1cn(C2CC2)c2cc(N3CCNCC3)c(F)cc2c1=O` [CIPROFLOXACIN] yielded an MIC (Klebsiella pneumoniae [1]) of 0.023 µg/mL (≈ 0.0694 µM), an MIC (Klebsiella pneumoniae [2]) of over 32 µg/mL and an MIC (Klebsiella pneumoniae [3]) of 0.064 µg/mL (≈ 0.193 µM). For the same compound, the MIC (Klebsiella pneumoniae [4]) was 0.064 µg/mL (≈ 0.193 µM), the MIC (Klebsiella pneumoniae [5]) was over 32 µg/mL and the MIC (Escherichia coli [6]) was over 32 µg/mL. The MIC (Escherichia coli [7]) was over 32 µg/mL, the MIC (Klebsiella pneumoniae [8]) was over 32 µg/mL and the MIC (Escherichia coli [9]) was over 32 µg/mL. It also gave an MIC (Klebsiella pneumoniae [10]) of 3 µg/mL (≈ 9.05 µM), an MIC (Klebsiella pneumoniae [11]) of 0.023 µg/mL (≈ 0.0694 µM) and an MIC (Escherichia coli [12]) of over 32 µg/mL. For the same compound, the MIC (Escherichia coli [13]) was over 32 µg/mL.

Compound `Cc1c(C(=O)NCCO)[n+]([O-])c2ccccc2[n+]1[O-]` [OLAQUINDOX] has an MIC (Enterobacter cloacae [14]) of 64 µg/mL (≈ 243 µM), an MIC (Klebsiella pneumoniae [15]) of 16 µg/mL (≈ 60.8 µM) and an MIC (Escherichia coli [16]) of 8 µg/mL (≈ 30.4 µM). For the same compound, the MIC (Enterobacter cloacae [17]) was 128 µg/mL (≈ 486 µM), the MIC (Klebsiella pneumoniae [18]) was over 256 µg/mL and the MIC (Klebsiella pneumoniae [19]) was 8 µg/mL (≈ 30.4 µM). The MIC (Klebsiella pneumoniae [20]) was 8 µg/mL (≈ 30.4 µM), the MIC (Escherichia coli [21]) was 16 µg/mL (≈ 60.8 µM) and the MIC (Klebsiella pneumoniae [22]) was 16 µg/mL (≈ 60.8 µM). The MIC (Escherichia coli [23]) was 16 µg/mL (≈ 60.8 µM), the MIC (Enterobacter cloacae [24]) was 32 µg/mL (≈ 122 µM) and the MIC (Klebsiella pneumoniae [25]) was 8 µg/mL (≈ 30.4 µM). For the same compound, the MIC (Klebsiella pneumoniae [26]) was over 256 µg/mL, the MIC (Enterobacter cloacae [27]) was 16 µg/mL (≈ 60.8 µM) and the MIC (Escherichia coli [28]) was 16 µg/mL (≈ 60.8 µM). It also gave an MIC (Enterobacter cloacae [29]) of 128 µg/mL (≈ 486 µM), an MIC (Enterobacter cloacae [30]) of 128 µg/mL (≈ 486 µM) and an MIC (Klebsiella pneumoniae [31]) of 16 µg/mL (≈ 60.8 µM). For the same compound, the MIC (Escherichia coli [32]) was 16 µg/mL (≈ 60.8 µM), the MIC (Klebsiella pneumoniae [33]) was over 256 µg/mL and the MIC (Escherichia coli [34]) was 256 µg/mL (≈ 972 µM). The MIC (Klebsiella pneumoniae [35]) was over 256 µg/mL, the MIC (Escherichia coli [36]) was 16 µg/mL (≈ 60.8 µM) and the MIC (Escherichia coli [37]) was 16 µg/mL (≈ 60.8 µM). It also gave an MIC (Escherichia coli [38]) of 8 µg/mL (≈ 30.4 µM).
